Consider 30 molecules from ChEMBL document CHEMBL1158589, “Benzimidazole and imidazole inhibitors of histone deacetylases: Synthesis and biological activity” (Bioorg Med Chem Lett, 2010).

For one assay, the target named is T1, Histone deacetylase 8 (Homo sapiens, UniProt Q9BY41).
T1 sequence (Q9BY41 whole entry): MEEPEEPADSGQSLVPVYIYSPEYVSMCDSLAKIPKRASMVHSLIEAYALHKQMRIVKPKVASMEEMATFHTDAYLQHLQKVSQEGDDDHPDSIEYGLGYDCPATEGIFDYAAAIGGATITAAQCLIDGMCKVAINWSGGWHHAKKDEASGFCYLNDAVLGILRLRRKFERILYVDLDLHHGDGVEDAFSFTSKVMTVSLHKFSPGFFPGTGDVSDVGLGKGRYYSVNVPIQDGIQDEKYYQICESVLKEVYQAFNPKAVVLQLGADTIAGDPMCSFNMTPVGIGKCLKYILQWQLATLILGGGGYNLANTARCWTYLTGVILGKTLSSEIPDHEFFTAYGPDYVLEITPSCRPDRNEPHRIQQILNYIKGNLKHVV
Nature of the assay: Inhibition of human recombinant HDAC8.

The next assay deals with A549. Nature of the assay: Cytotoxicity against human A549 cells assessed as NADH level after 72 hrs by MTS cells. Type of assay: functional, cell-based. To be noted: A549, 72 h. The method, boiled down:
(§1)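 Human A549 lung, HL60 leukemia and PC3 prostate cancer lines incubated with compound for 72 h. Viability read by MTS colorimetric assay from remaining NADH; EC50 calculated; mean of at least two experiments.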

Another assay deals with HL-60. Nature of the assay: Cytotoxicity against human HL60 cells assessed as NADH level after 72 hrs by MTS cells. In kind it is functional, cell-based. The conditions noted are these: HL-60, 72 h. Put shortly: as §1
Another assay relates to PC-3. Kind of assay: Cytotoxicity against human PC3 cells assessed as NADH level after 72 hrs by MTS cells. In kind it is functional, cell-based. To be noted: PC-3, 72 h. The method, boiled down: as §1
Assay [1] has as its target T2, Protein deacetylase HDAC6 (Homo sapiens, UniProt Q9UBN7).
T2 sequence (Q9UBN7 whole entry): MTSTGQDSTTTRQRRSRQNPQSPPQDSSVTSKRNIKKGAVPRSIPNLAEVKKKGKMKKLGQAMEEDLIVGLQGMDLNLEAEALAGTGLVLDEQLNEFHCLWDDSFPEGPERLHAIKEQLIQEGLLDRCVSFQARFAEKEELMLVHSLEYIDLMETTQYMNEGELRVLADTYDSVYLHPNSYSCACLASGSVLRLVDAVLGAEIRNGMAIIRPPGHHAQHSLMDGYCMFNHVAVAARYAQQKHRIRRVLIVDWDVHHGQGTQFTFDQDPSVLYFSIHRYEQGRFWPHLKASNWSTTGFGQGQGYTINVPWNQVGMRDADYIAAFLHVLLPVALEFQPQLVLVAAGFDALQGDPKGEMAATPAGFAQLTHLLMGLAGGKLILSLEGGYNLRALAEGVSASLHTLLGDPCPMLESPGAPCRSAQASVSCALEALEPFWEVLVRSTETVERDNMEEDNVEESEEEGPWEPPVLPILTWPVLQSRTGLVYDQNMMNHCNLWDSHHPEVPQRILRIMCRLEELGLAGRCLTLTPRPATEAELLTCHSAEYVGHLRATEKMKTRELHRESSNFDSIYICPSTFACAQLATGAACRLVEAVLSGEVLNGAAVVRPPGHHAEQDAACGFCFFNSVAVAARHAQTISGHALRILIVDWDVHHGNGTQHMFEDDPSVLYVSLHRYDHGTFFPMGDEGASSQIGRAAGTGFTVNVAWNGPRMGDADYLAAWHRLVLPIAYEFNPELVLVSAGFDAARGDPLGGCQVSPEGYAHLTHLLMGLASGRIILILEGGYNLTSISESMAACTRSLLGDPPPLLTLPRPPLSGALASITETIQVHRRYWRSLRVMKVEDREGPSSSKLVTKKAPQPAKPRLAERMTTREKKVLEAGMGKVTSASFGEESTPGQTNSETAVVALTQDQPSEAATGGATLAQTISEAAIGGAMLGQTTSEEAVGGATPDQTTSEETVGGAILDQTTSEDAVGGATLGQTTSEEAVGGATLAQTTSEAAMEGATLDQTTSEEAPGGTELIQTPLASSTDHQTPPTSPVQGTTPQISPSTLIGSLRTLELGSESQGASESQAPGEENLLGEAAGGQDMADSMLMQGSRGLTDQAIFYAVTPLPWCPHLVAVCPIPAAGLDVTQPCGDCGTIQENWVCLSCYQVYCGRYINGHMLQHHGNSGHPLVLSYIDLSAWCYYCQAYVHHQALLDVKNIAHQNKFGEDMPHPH
Nature of the assay: Inhibition of human recombinant HDAC6. The method, boiled down:
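Purified recombinant human HDAC-2 or HDAC-6 at known enzyme concentration with tBOC(Ac)-Lys-AMC as substrate. IC50 is the mean of at least three experiments.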

Structures are written as SMILES.

For `O=C(/C=C/c1cccc(-c2nc3ccccc3n2-c2ccccc2)c1)NO`, at Histone deacetylase 8, the half-maximal inhibitory concentration (IC50) turned out to be 0.05 µM. For the same molecule, the results for the EC50 in the assay with A549, in the assay with HL-60 and with PC-3 were 16 µM, 1.6 µM and 4 µM, respectively.
As for `CCN1CCC[C@@H](n2c(-c3ccccc3)nc(C)c2-c2cccc(/C=C/C(=O)NO)c2)C1`, the figures for the IC50 (in assay [1]; at Histone deacetylase 8) were 0.63 µM and 0.4 µM, respectively.
As to `Cc1c(-c2ccccc2)nc(-c2cccc(/C=C/C(=O)NO)c2)n1CCc1ccccc1`, the IC50 in assay [1] amounted to 0.063 µM; on Histone deacetylase 8 it was 0.02 µM. Also, the EC50 was 0.8 µM with A549, 0.2 µM with HL-60 and 0.3 µM in the assay with PC-3.
As for `Cc1nc(Cc2ccccc2)n(CCc2ccccc2)c1-c1cccc(/C=C/C(=O)NO)c1`, the 50% inhibitory concentration (IC50) (in assay [1]; at Histone deacetylase 8) was 0.063 µM throughout.
Regarding `COc1ccc(-n2c(-c3cccc(/C=C/C(=O)NO)c3)nc3ccccc32)cc1`, the IC50 (in assay [1]; on Histone deacetylase 8) was 0.063 µM each time. For the same molecule, the EC50 was found to be 4 µM in the assay on A549, 0.5 µM with HL-60 and 1.2 µM in the assay on PC-3.
`Cc1nc(-c2cccc(/C=C/C(=O)NO)c2)n(CCc2ccccc2)c1C`: the concentration for half-maximal inhibition (IC50) in assay [1] was 0.063 µM; at Histone deacetylase 8, 0.031 µM. Also, the EC50 was determined as 0.4 µM in the assay with A549, 0.08 µM with HL-60 and 0.2 µM in the assay with PC-3.
For the molecule `CN(C)CCn1c(-c2cccc(/C=C/C(=O)NO)c2)nc2ccccc21`, the IC50 in assay [1] amounted to 0.079 µM; at Histone deacetylase 8, 0.16 µM. Also, the EC50 was 7.9 µM in the assay with A549, 1 µM in the assay with HL-60 and 2.5 µM in the assay with PC-3.
The matching figures for `Cc1nc(-c2cccc(/C=C/C(=O)NO)c2)n(CCc2ccccc2)c1Cc1ccccc1`: 0.05 µM, 0.02 µM, 0.3 µM, 0.05 µM and 0.2 µM.
Consider `O=C(/C=C/c1cccc(-c2nc3ccccc3n2C2CCCCC2)c1)NO`, for which the IC50 in assay [1] was 0.025 µM; on Histone deacetylase 8, 0.05 µM. For the same molecule, the EC50 with A549 was 3.1 µM; in the assay on HL-60, 0.5 µM; with PC-3, 1.6 µM.
The matching figures for `Cc1nc(-c2cccc(/C=C/C(=O)NO)c2)n(CCN2CCOCC2)c1Cc1ccccc1`: 0.079 µM, 0.063 µM, 2.5 µM, 0.2 µM and 0.6 µM.
`O=C(/C=C/c1cccc(-c2nc3ccccc3n2CCN2CCCC2)c1)NO`: the IC50 on Histone deacetylase 8 worked out at 0.063 µM. For the same molecule, the EC50 with A549 came out at 3.1 µM; with HL-60, 0.5 µM; in the assay on PC-3, 0.6 µM.
As to `CCN1CCC[C@@H](n2c(-c3cccc(/C=C/C(=O)NO)c3)nc(C)c2-c2ccccc2)C1`, the IC50 in assay [1] came to 0.079 µM; at Histone deacetylase 8, 0.05 µM. Further, the figures for the EC50 with A549, in the assay with HL-60 and in the assay on PC-3 were 0.3 µM, 0.04 µM and 0.08 µM, respectively.
The like results for `Cc1nc(-c2cccc(/C=C/C(=O)NO)c2)n(CCN2CCOCC2)c1-c1ccccc1` were, in that order, 0.12 µM, 0.079 µM, 4 µM, 0.3 µM and 1 µM.
Take `O=C(/C=C/c1cccc(-c2nc3ccccc3n2C2CCCNC2)c1)NO` (racemic): the IC50 came out at 0.04 µM in assay [1] and 0.16 µM on Histone deacetylase 8. Also, the EC50 stood at 2.5 µM with A549, 0.3 µM with HL-60 and 0.5 µM in the assay with PC-3.
The matching figures for `C[C@@H](c1ccccc1)n1c(-c2cccc(/C=C/C(=O)NO)c2)nc2ccccc21`: 0.063 µM, 0.016 µM, 31 µM, 3.1 µM and 16 µM.
Turning to `CCN1CCC[C@@H](n2c(-c3cccc(/C=C/C(=O)NO)c3)nc(-c3ccccc3)c2C)C1`, the IC50 amounted to 0.1 µM in assay [1] and 0.031 µM at Histone deacetylase 8. Besides, the results for the EC50 in the assay on A549, in the assay on HL-60 and in the assay with PC-3 were 0.3 µM, 0.03 µM and 0.05 µM, respectively.
The like results for `CC(C)N(CCn1c(-c2cccc(/C=C/C(=O)NO)c2)nc2ccccc21)C(C)C` were, in that order, 0.1 µM, 0.2 µM, 5 µM, 5 µM and 3.1 µM.
The matching figures for `Cc1nc(-c2cccc(/C=C/C(=O)NO)c2)n(CCc2ccccc2)c1-c1ccccc1`: 0.079 µM, 0.025 µM, 1 µM, 0.3 µM and 0.5 µM.
The matching figures for `O=C(/C=C/c1cccc(-c2nc3ccccc3n2[C@H]2CCCNC2)c1)NO`: 0.025 µM, 0.12 µM, 2.5 µM, 0.3 µM and 0.6 µM.
Regarding `CCN1CCC[C@@H](n2c(Cc3ccccc3)nc(C)c2-c2cccc(/C=C/C(=O)NO)c2)C1`, the IC50 in assay [1] came out at 0.5 µM; at Histone deacetylase 8, 0.1 µM.
With `CCN(CC)CCn1c(-c2cccc(/C=C/C(=O)NO)c2)nc2ccccc21`, the IC50 came to 0.079 µM in assay [1] and 0.063 µM on Histone deacetylase 8. Further, the EC50 is 4 µM with A549, 0.8 µM in the assay with HL-60 and 1.2 µM with PC-3.
In the case of `O=C(/C=C/c1cccc(-c2nc3ccccc3n2CCCc2ccccc2)c1)NO`, the half-inhibitory concentration (IC50) in assay [1] came out at 0.02 µM; on Histone deacetylase 8, 0.025 µM. In addition, the values for the EC50 with A549, with HL-60 and in the assay on PC-3 were 12 µM, 1.2 µM and 4 µM, respectively.
For the molecule `O=C(/C=C/c1cccc(-c2nc3ccccc3n2CCN2CCOCC2)c1)NO`, the IC50 in assay [1] is 0.16 µM; at Histone deacetylase 8, 0.4 µM. The EC50 in the assay on A549 was found to be 25 µM; in the assay on HL-60, 1.2 µM; in the assay with PC-3, 5 µM.
Take `CCN1CCC[C@H](n2c(-c3cccc(/C=C/C(=O)NO)c3)nc3ccccc32)C1`: the values for the IC50 (in assay [1]; at Histone deacetylase 8) were 0.079 µM and 0.16 µM, respectively. Besides, the figures for the EC50 in the assay on A549, with HL-60 and in the assay with PC-3 were 0.6 µM, 0.08 µM and 0.2 µM, respectively.
The matching figures for `O=C(/C=C/c1cccc(-c2nc3ccccc3n2Cc2ccccc2)c1)NO`: 0.063 µM, 0.04 µM, 6.3 µM, 5 µM and 1.2 µM.
For the molecule `Cc1nc(-c2ccccc2)n(CCc2ccccc2)c1-c1cccc(/C=C/C(=O)NO)c1`, the IC50 in assay [1] was found to be 0.079 µM; at Histone deacetylase 8, 0.05 µM.
Consider `O=C(/C=C/c1cccc(-c2nc3ccccc3n2CCN2CCCCC2)c1)NO`, for which the results for the IC50 (in assay [1]; at Histone deacetylase 8) were 0.04 µM and 0.1 µM, respectively. Besides, the values for the EC50 in the assay on A549, in the assay on HL-60 and in the assay with PC-3 were 1.2 µM, 0.3 µM and 0.6 µM, respectively.
For the molecule `Cn1c(-c2cccc(/C=C/C(=O)NO)c2)nc2ccccc21`, the IC50 in assay [1] was found to be 0.079 µM; on Histone deacetylase 8 it was 0.1 µM. For the same molecule, the EC50 in the assay on A549 amounted to 12 µM; in the assay on HL-60, 2 µM; in the assay with PC-3 it was 7.9 µM.
As to `Cc1nc(C)n(CCc2ccccc2)c1-c1cccc(/C=C/C(=O)NO)c1`, the IC50 in assay [1] was found to be 0.12 µM; at Histone deacetylase 8, 0.1 µM.
Turning to `CCN1CCC[C@@H](n2c(C)nc(C)c2-c2cccc(/C=C/C(=O)NO)c2)C1`, in assay [1], the IC50 amounted to 0.4 µM.
